Compound activity: PubChem, Sanford-Burnham Center for Chemical Genomics
Apaf1 activ – human Apaf-1 activation | activity change, negative = activation, % at 20 µM | 330,000 tested, 0.31% active | Apaf-1 apoptosome caspase-3 activation, DEVD-Rh110 fluorescence; active compounds read low;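 active means activity change at or below -40% at 20 µM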
Target sequence (O14727 whole entry, looked up): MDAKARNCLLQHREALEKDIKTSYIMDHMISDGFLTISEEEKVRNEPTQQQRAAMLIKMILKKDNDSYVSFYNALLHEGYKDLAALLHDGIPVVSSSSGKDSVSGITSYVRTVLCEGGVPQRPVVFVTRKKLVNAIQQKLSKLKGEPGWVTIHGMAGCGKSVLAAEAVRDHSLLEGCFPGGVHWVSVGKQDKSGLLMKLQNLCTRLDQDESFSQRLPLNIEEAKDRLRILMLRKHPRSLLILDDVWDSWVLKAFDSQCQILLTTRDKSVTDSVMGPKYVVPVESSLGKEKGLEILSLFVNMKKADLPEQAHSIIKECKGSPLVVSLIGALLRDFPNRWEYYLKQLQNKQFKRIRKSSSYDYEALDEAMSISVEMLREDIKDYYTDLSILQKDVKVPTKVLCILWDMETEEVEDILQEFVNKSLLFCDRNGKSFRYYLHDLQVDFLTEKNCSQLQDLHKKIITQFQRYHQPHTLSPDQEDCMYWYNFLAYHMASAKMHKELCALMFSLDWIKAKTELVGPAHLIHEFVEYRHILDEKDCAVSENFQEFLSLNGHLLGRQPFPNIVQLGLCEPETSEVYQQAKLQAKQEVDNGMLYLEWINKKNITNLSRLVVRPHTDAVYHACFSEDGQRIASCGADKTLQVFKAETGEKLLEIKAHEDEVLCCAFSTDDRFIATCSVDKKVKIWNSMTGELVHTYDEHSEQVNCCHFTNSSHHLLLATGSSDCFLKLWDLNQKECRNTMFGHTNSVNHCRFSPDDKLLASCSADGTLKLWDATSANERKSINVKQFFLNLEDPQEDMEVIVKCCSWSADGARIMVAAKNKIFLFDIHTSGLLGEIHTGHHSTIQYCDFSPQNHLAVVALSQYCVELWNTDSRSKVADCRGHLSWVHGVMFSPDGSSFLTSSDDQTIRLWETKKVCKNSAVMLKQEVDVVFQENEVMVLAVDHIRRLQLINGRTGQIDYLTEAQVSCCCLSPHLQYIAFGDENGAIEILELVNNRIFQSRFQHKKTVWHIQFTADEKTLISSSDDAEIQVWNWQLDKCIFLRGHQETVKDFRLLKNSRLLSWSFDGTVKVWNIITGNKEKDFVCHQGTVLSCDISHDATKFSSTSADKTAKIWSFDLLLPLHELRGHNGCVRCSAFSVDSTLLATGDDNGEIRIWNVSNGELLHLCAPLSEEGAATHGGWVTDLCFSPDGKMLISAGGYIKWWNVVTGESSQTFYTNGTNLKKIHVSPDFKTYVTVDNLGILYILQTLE
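Material: biochemical Apaf-1 apoptosome reconstitution; Medium: 20 mM HEPES buffer, pH 7.5, containing CHAPS and BSA; Reagent: dATP, cytochrome c, and (Z-DEVD)2-Rh110 caspase-3 substrate; Times: 30 min preincubation, 50 min reaction, room temperature; Signal: Rh110 fluorescence, excitation 480 nm, emission 540 nm; Measure: Caspase-3 activity via Apaf-1.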
Rh110 interf act – counter-screen for Apaf-1 activators: fluorescence interference. shares compounds with Apaf1 activ. Rh110 fluorescence interference, quenched caspase reaction, Ex480/Em540. fluorescence interference (activity change), % at 20 µM, hits read low. 980 tested, under 10 active. AID 504616;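 active means mean activity change at or below -40% when tested at 20 µM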
Apaf-1 act conf – Apaf-1 (human) activation, single-dose confirmed. 980 tested, 5% active. shares compounds with Apaf1 activ. reconstituted apoptosome caspase-3 activity, DEVD-Rh110 fluorescence; active compounds read low. activity change, negative = activation, % at 20 µM;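 active means mean activity change at or below -40%, meaning activation of 40% or more, at 20 µM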
Fluor interf act – Apaf-1 activator counter-screen fluorescence artifact; shares compounds with Apaf1 activ; fluorescence interference counterscreen, Apaf-1 activator assay; EC50, µM; 55 tested, under 10 active; call rule not given here
Hits are given with their value. These entries were drawn from the full list.

For Cc1ccc(N(CC2=NCCN2)c2cccc(O)c2)cc1 the results were Apaf1 activ inactive.
CC(C)c1ccc(NC(=O)C2CC(=O)N(C3CCCC3)C2)cc1 (stereo not drawn) was read as Apaf1 activ -95.7, Rh110 interf act inactive and Apaf-1 act conf inactive.
Screening CC(=O)c1ccc(OCCCC(=O)N2CCN(S(=O)(=O)c3ccc(C)cc3C)CC2)cc1 returned Apaf1 activ inactive.
For COc1ccc(CCNC(=O)COC(=O)c2cccs2)cc1OC the results were Apaf1 activ -163.2, Rh110 interf act inactive and Apaf-1 act conf inactive.
`NC(=NCCc1c[nH]c2ccccc12)NS(=O)(=O)c1ccc(F)cc1` gave Apaf1 activ -46, Rh110 interf act inactive and Apaf-1 act conf inactive.
For Cc1ccc(-c2csc3nc4c5ccccc5c(NCCCN(C)C)nn4c(=O)c23)cc1 the results were Apaf1 activ inactive.
For COc1ccccc1CNS(=O)(=O)c1ccc(-c2cc(C)no2)cc1 the results were Apaf1 activ inactive.
Cc1ccc2[nH]c(=O)c(C(c3nnnn3CC3CCCO3)N3CCc4ccccc4C3)cc2c1 (stereo not drawn) was read as Apaf1 activ inactive.
`CC[C@@H](C)[C@@H]1CN([C@@H](CN2CCC[C@H]2CN2C(N)=NC[C@H]2C(C)C)C(C)C)C(=N)N1CCCC1CCCC1` gave Apaf1 activ inactive.
`O=C(O)c1cccc(-c2ccc(/C=c3/sc4nc5ccccc5n4c3=O)o2)c1` gave Apaf1 activ -195.1, Rh110 interf act inactive, Apaf-1 act conf inactive and Fluor interf act inactive.
O=C1C2(CCCC13COC(c1ccc(O)cc1)OC3)COC(c1ccc(O)cc1)OC2 (stereo not drawn) was read as Apaf1 activ -127, Rh110 interf act inactive, Apaf-1 act conf -60 and Fluor interf act inactive.
C[C@H](CCC(=O)O)[C@H]1CC[C@H]2[C@@H]3[C@H](O)C[C@@H]4C[C@H](O)CC[C@]4(C)[C@H]3C[C@H](O)[C@]12C was read as Apaf1 activ inactive.
O=C(CCn1c2c(c3ccccc31)CCCC2)NNC(=O)c1ccc([N+](=O)[O-])cc1 was read as Apaf1 activ inactive.
`CCN(CC)CCOC(=O)c1ccc(N/C=C(/C#N)c2nc(-c3cccc(OC)c3)cs2)cc1` gave Apaf1 activ inactive.
`Cc1ccc(-c2nn3c(C)nnc3c3ccccc23)cc1S(=O)(=O)NCc1ccco1` gave Apaf1 activ inactive.
Screening CCOC(=O)C1CCCN(C2=C(NS(=O)(=O)c3ccc(Br)cc3)C(=O)c3ccccc3C2=O)C1 (stereo not drawn) returned Apaf1 activ inactive and Fluor interf act inactive.
COc1ccccc1NC(=O)Nc1ccc(C(=O)N2CCCCC2)cc1 was read as Apaf1 activ -80.1, Rh110 interf act inactive and Apaf-1 act conf inactive.
For CCOC(=O)N=Nc1c2ccccc2c2nc3no[nH]c3nc12 the results were Apaf1 activ inactive.
Screening NC(=O)c1cc(N)ccc1N1CCCC1 returned Apaf1 activ inactive.
For CCCCCCCCCn1c2c(c(=N)c3c1CCC3)CCCC2 the results were Apaf1 activ inactive.
Screening COc1ccccc1NC(=O)Nc1ccccc1C(N)=O returned Apaf1 activ -630.4, Rh110 interf act inactive and Apaf-1 act conf inactive.
O=C(Nc1ccc2nc(-c3ccco3)c(-c3ccco3)nc2c1)N1CCCCCC1 was read as Apaf1 activ inactive.
For COCCN(CCOC)Cc1c(O)ccc2c3c(c(=O)oc12)CCC3 the results were Apaf1 activ -336.1, Rh110 interf act inactive and Apaf-1 act conf inactive.
`CC(=O)c1ccc(N2CCN(C(=O)CCN3C(=S)NC(C)(C)CC3C)CC2)cc1` (stereo not drawn) gave Apaf1 activ -139, Rh110 interf act inactive and Apaf-1 act conf inactive.
`CC(=O)c1ccc(OCC(O)CN2CCN(Cc3ccc4c(c3)OCO4)CC2)cc1` (stereo not drawn) gave Apaf1 activ inactive.
Cc1ccc(C(=O)NC(C(=O)Nc2ccccc2)c2ccccc2)cc1 (stereo not drawn) was read as Apaf1 activ -54.7, Rh110 interf act inactive and Apaf-1 act conf inactive.
`Oc1ccc(/C=N\Nc2cc(N3CCOCC3)nc(N3CCOCC3)n2)c(O)c1` gave Apaf1 activ inactive.
COc1ccc(C2CC(=O)c3cnc(NC(=O)c4ccco4)nc3C2)cc1 (stereo not drawn) was read as Apaf1 activ -139, Rh110 interf act inactive and Apaf-1 act conf inactive.
Screening CC(=O)N(C)C1=C(O)c2ccccc2C(=O)C1=O returned Apaf1 activ inactive.
For C/C(=C\C(=S)Nc1ccccc1)Nc1cccc2ccccc12 the results were Apaf1 activ inactive.
CCCCCN=C(N)N/N=C/c1c[nH]c2ccc(OC)cc12 was read as Apaf1 activ inactive.
Cc1ccc(N(CC(=O)N/N=C/c2ccc(OC3CSC3)cc2)S(=O)(=O)c2ccccc2)c(C)c1 was read as Apaf1 activ inactive.
For COc1cc2c(C#N)c(N3CCCC3)nc(N)c2c(N)n1 the results were Apaf1 activ inactive.
Screening CCOc1ccccc1NC(=O)C(CC(C)C)NC(=O)C1CCCCC1 (stereo not drawn) returned Apaf1 activ -53, Rh110 interf act inactive and Apaf-1 act conf inactive.
For COc1cccc(NC(=S)NC(=O)c2cncc(Br)c2)c1 the results were Apaf1 activ -318, Rh110 interf act inactive and Apaf-1 act conf inactive.
`FC(F)(F)c1cc(CCN2CCNC[C@@H]2CC2CCCCC2)cc(C(F)(F)F)c1` gave Apaf1 activ inactive.
`COc1ccccc1N1C(=O)N(C(C)=O)C2C1Nc1ccccc1N2C` (stereo not drawn) gave Apaf1 activ inactive.
`CCOC(=O)C1(Cc2ccccc2C)CCCN(C(=O)c2ccc3nccnc3c2)C1` (stereo not drawn) gave Apaf1 activ -330, Rh110 interf act inactive and Apaf-1 act conf inactive.
`Cn1nccc1C(=O)N1CCN(C23CC4CC(CC(C4)C2)C3)CC1` gave Apaf1 activ -56.3, Rh110 interf act inactive and Apaf-1 act conf inactive.
For CCNC1=C(Cl)C(=O)c2ccccc2C1=O the results were Apaf1 activ inactive.
`Nc1ccnc(C(F)(F)F)c1C(=O)c1ccccc1` gave Apaf1 activ -43.3, Rh110 interf act inactive and Apaf-1 act conf inactive.
Screening CCCCc1oc2ccccc2c1C(=O)c1cc(I)c(OCCN(CC)CC)c(I)c1 returned Apaf1 activ inactive.
Screening CCCCCc1ccc(OCCCC[n+]2cccc(C)c2)c(CCCCC)c1 returned Apaf1 activ inactive.
Screening CC1=NN(c2ccc(Cl)cc2)C(=O)C1C(c1cccc(O)c1)c1c(C)[nH]n(-c2ccc(Cl)cc2)c1=O (stereo not drawn) returned Apaf1 activ inactive.
Screening O=C(CNC(=O)c1ccc(Br)cc1)c1ccc(Br)cc1 returned Apaf1 activ -463, Rh110 interf act inactive and Apaf-1 act conf inactive.
Screening c1cc2c3c(cccc3c1)NC1(CCC3(CC1)Nc1cccc4cccc(c14)N3)N2 returned Apaf1 activ inactive.
For Cc1ccc(S(=O)(=O)N(C)C)cc1NC(=O)c1ccccc1SCC(=O)N1CCCC1 the results were Apaf1 activ inactive.
